According to ChEMBL document CHEMBL3232922, “Discovery and SAR of 6-alkyl-2,4-diaminopyrimidines as histamine H₄ receptor antagonists” (J Med Chem, 2014):

What was measured:
[1] = Volume of distribution at steady state in rat at 2 mg/kg, iv; assay type: ADME, organism-based; set-up: dose 2 mg/kg, route intravenous; settings: in vivo, read-out: Vdss
[2] = Oral bioavailability in Sprague-Dawley rat at 500 mg/kg; assay type: ADME, organism-based; settings: in vivo
[3] = Tmax in Balb/c mouse at 20 mg/kg, po; assay type: ADME, organism-based; set-up: dose 20 mg/kg, route oral; settings: in vivo
[4] = Cmax in beagle dog at 10 mg/kg, po; assay type: ADME, organism-based, Canis lupus familiaris; set-up: dose 10 mg/kg, route oral; settings: in vivo
[5] = Cmax in Balb/c mouse at 5 mg/kg, po; assay type: ADME, organism-based; set-up: dose 5 mg/kg, route oral; settings: in vivo
[6] = Tmax in Sprague-Dawley rat at 200 mg/kg, po; assay type: ADME, organism-based; set-up: dose 200 mg/kg, route oral; settings: in vivo
Histamine H4 receptor [7] = target: Histamine H4 receptor (Rattus norvegicus, UniProt Q91ZY1); experiment: Displacement of [3H]histamine from rat histamine H4 receptor expressed in SK-N-MC cells after 45 mins by competition binding analysis; assay type: cell-based
Summary of the method: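 Transfected cells expressing the H4 receptor, competition against [3H]histamine. Ki is the geometric mean of at least three independent determinations (each in triplicate), calculated by the Cheng–Prusoff equation.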

Histamine H4 receptor [8] = target: T1, Histamine H4 receptor (Mus musculus, UniProt Q91ZY2); experiment: Antagonist activity at mouse histamine H4 receptor expressed in SK-N-MC cells assessed as reduction of histamine-induced inhibition of cAMP-mediated beta-galactosidase reporter gene activity treated 10 mins prior to histamine challenge by microplate reader analysis; assay type: functional, cell-based; settings: read-out: pA2 (converted)
T1 sequence (Q91ZY2 whole entry): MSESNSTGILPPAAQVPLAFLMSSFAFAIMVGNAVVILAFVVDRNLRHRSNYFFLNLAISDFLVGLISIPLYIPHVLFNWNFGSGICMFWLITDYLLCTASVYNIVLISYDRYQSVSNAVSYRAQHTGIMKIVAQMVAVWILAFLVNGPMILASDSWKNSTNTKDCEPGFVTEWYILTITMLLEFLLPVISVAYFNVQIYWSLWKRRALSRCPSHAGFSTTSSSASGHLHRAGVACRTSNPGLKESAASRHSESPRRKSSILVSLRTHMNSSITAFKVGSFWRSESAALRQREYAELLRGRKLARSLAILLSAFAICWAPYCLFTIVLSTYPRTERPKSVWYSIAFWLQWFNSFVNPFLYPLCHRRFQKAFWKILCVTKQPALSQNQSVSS

[9] = Oral bioavailability in Sprague-Dawley rat at 50 mg/kg; assay type: ADME, organism-based; settings: in vivo
[10] = Oral bioavailability in Balb/c mouse at 5 mg/kg; assay type: ADME, organism-based; settings: in vivo
[11] = Clearance in beagle dog at 2 mg/kg, iv; assay type: ADME, organism-based, Canis lupus familiaris; set-up: dose 2 mg/kg, route intravenous; settings: beagle, in vivo
[12] = AUC in beagle dog at 2 mg/kg, iv; assay type: ADME, organism-based, Canis lupus familiaris, Plasma; set-up: dose 2 mg/kg, route intravenous; settings: beagle, plasma
[13] = Tmax in mouse kidney at 5 mg/kg, po administered as single dose by LC-MS/MS analysis; assay type: ADME, organism-based; set-up: dose 5 mg/kg, route oral
Summary of the method: (§1)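 Mice received one oral dose of 5 mg/kg. Brain, liver and kidneys were surgically removed from three mice per time point for up to 96 h after dosing. Tissue drug levels were measured by LC–MS/MS with a lower limit of quantitation of 1 ng/g. Tmax and t1/2 are reported as means.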

[14] = Half life in rat at 2 mg/kg, iv; assay type: ADME, organism-based; set-up: dose 2 mg/kg, route intravenous; settings: in vivo
[15] = Clearance in rat at 2 mg/kg, iv; assay type: ADME, organism-based; set-up: dose 2 mg/kg, route intravenous; settings: in vivo
[16] = Tmax in beagle dog at 10 mg/kg, po; assay type: ADME, organism-based, Canis lupus familiaris; set-up: dose 10 mg/kg, route oral; settings: in vivo
[17] = Half life in Sprague-Dawley rat at 200 mg/kg, po; assay type: ADME, organism-based; set-up: dose 200 mg/kg, route oral; settings: in vivo
[18] = Half life in Sprague-Dawley rat at 2 mg/kg, iv; assay type: ADME, organism-based; set-up: dose 2 mg/kg, route intravenous; settings: Sprague-Dawley, in vivo
[19] = Tmax in mouse brain at 5 mg/kg, po administered as single dose by LC-MS/MS analysis; assay type: ADME, organism-based; set-up: dose 5 mg/kg, route oral; summary of the method: as §1
[20] = Cmax in Sprague-Dawley rat at 10 mg/kg, po; assay type: ADME, organism-based; set-up: dose 10 mg/kg, route oral; settings: in vivo
[21] = Volume of distribution at steady state in Sprague-Dawley rat at 2 mg/kg, iv; assay type: ADME, organism-based; set-up: dose 2 mg/kg, route intravenous; settings: Sprague-Dawley, in vivo, read-out: Vdss
[22] = Oral bioavailability in rat at 10 mg/kg; assay type: ADME, organism-based; settings: in vivo

Histamine H4 receptor (Rattus norvegicus, UniProt Q91ZY1), sequence (Q91ZY1 whole entry): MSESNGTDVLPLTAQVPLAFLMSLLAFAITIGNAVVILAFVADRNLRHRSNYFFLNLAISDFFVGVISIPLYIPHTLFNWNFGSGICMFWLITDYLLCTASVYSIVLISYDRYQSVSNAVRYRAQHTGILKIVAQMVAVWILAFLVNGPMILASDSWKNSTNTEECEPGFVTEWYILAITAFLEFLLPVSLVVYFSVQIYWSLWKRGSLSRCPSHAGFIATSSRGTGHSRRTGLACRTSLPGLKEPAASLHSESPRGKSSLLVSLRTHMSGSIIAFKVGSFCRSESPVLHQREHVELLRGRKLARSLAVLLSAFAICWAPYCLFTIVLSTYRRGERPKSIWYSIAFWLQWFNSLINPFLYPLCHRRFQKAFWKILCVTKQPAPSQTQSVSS

- Vd [1]: 19.9 L/kg
- bioavailability [2]: 53%
- Tmax [3]: 0.5 h
- Cmax [4]: 3900 nM
- Cmax [5]: 790 nM
- Tmax [6]: 8 h
- Ki (Histamine H4 receptor [7]): 188 nM
- Kb (Histamine H4 receptor [8]): 5.01 nM
- bioavailability [9]: 38%
- bioavailability [10]: 84%
- clearance [11]: 23.3 mL/min/kg
- AUC [12]: 6.7 µM·h
- Tmax [13]: 2 h
- half-life [14]: 2.1 h
- clearance [15]: 36.7 mL/min/kg
- Tmax [16]: 0.8 h
- half-life [17]: 6.16 h
- half-life [18]: 2.1 h
- Tmax [19]: 6 h
- Cmax [20]: 260 nM
- Vd [21]: 19.9 L/kg
- bioavailability [22]: 36%
SMILES: CC(C)c1cc(N2CC[C@@H](N)C2)nc(N)n1 [JNJ-39758979]
